Assay outcomes deposited in PubChem by several laboratories.
An excerpt weighted towards active compounds, which were near 2.1% of everything screened.
APJ antagonist: blocks the human apelin receptor APJ. CHO-K1 APJ beta-arrestin complementation, luminescence. inhibition, % at 20 µM. 0.32% of 330,000 active. AID 2521;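 active = inhibition above about 40% at 20 µM, limit read from the data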;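 note: cells challenged with 10 nM apelin-13 agonist together with compound; plate controls were apelin-13 plus DMSO wells for no effect and DMSO wells lacking apelin-13 for full effect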
CCR6 antagonist: CCR6 (human) receptor antagonism | P51684 | CHO-K1 CCR6 PathHunter beta-arrestin, luminescence, CCL20-stimulated | inhibition, % at 20 µM | 0.49% of 340,000 active | AID 493098;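 active = compounds whose inhibition of the agonist-driven luminescence signal at 20 µM reaches about 50%, limit read from the data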;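 note: cells stimulated with CCL20 at 14 nM final; plate controls were DMSO with CCL20 for no effect and DMSO without agonist for full effect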
EBI2 block: blocks human EBI2 receptor beta-arrestin signaling; EBI2 beta-arrestin recruitment, luminescence, 7a,25-OHC stimulated; inhibition, % at 5 µM; 0.81% of 360,000 active; AID 651636; in the data active = inhibition above about 38%;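 note: enzyme fragment complementation signal reports receptor beta-arrestin coupling in cells; 0% = agonist plus DMSO wells and 100% = wells without agonist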
CXCR6 block: blocks human CXCR6 beta-arrestin recruitment; 0.36% of 360,000 active; CHO-K1 PathHunter CXCR6 beta-arrestin, luminescence; inhibition, % at 20 µM; O00574; AID 602244; in the data active = inhibition above about 34%, passing the limit was not always enough;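 note: antagonist mode with CXCL16 agonist at 10 nM final; 0% = 10 nM CXCL16 with DMSO and 100% = unstimulated wells without agonist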
m5-HT2A agonist: activates the mouse 5-HT2A serotonin receptor; P35363; CHO-K1 mHTR2A beta-arrestin complementation, luminescence; percent of 30 µM serotonin response; activation, % at 7.6 µM; 0.66% of 360,000 active;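 active = activation above a run cutoff, the mean activation of all tested compounds plus 3 SD, cut at about 14% in these data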;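 note: 0% = plate median of compound wells and 100% = 30 µM serotonin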
Target sequence (P35363 whole entry, looked up): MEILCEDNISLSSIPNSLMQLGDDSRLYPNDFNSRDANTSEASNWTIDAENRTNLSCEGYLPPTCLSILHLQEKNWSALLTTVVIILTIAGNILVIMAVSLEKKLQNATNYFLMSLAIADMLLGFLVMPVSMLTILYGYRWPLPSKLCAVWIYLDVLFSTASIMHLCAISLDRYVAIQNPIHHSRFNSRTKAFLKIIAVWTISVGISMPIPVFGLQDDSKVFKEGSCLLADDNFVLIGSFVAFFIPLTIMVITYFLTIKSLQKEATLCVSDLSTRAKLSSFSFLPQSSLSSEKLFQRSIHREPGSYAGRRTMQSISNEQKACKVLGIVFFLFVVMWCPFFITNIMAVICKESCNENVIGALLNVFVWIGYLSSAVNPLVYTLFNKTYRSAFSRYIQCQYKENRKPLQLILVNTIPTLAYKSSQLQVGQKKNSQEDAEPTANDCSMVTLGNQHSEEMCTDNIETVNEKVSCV
APJ agonist: activates the human apelin receptor APJ; P35414; CHO-K1 APJ PathHunter beta-arrestin, luminescence; 0% DMSO wells, 100% apelin; activation, % at 20 µM; 0.11% of 330,000 active; AID 2520;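 active = activation more than six SD over the plate average, tested at 20 µM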;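 note: 0% = DMSO alone and 100% = apelin-13 at 10 nM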
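Material: engineered CHO-K1 APJ arrestin reporter cells; amount: 1000 CHO-K1 reporter cells seeded per well; incubation: compound stimulation 90 min at 25 °C, detection 60 min; signal: luminescent beta-gal fragment complementation, chemiluminescent substrate; read-out basis: APJ agonist activity; controls: DMSO-only wells as negative, 10 nM Apelin-13 as positive control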
EBI2 antag conf: confirmation of human EBI2 receptor antagonists. shares compounds with EBI2 block. EBI2 beta-arrestin luminescence, 7a,25-OHC antagonism. inhibition, % at 5 µM. 29% of 2,400 active. AID 651997;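 active = inhibition of at least 50%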
EBI2 agonist: EBI2 agonism counter-screen. shares compounds with EBI2 block. EBI2-expressing cells, agonist mode, luminescence, 60 min; 0% vehicle, 100% 7α,25-dihydroxycholesterol control. activation, % at 5 µM. 2,400 tested, under 10 active. AID 652000;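 active = activation of at least 50%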
bGal cs: counter-screen for EBI2 antagonists: E. coli beta-galactosidase inhibition; shares compounds with EBI2 block; purified beta-galactosidase, luminescent Galacton Star, 15 min; inhibition, % at 5 µM; 1% of 2,400 active;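 active = replicate-average signal at least 3 plate SD below neutral wells, shown as high inhibition, flagging enzyme-inhibiting false positives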;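 note: 0% = DMSO wells with enzyme and 100% = wells lacking enzyme; higher means stronger loss of beta-gal luminescence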
The depositor's hits bear a star.

What do the screens show for `O=C1C=C(c2ccc3c(c2)oc2ccccc23)C[C@@H](c2ccc3c(c2)OCO3)C1`?
APJ antagonist: 7; CCR6 antagonist: 17; EBI2 block: 71*; CXCR6 block: 2; m5-HT2A agonist: 4; APJ agonist: -6; EBI2 antag conf: 64*; EBI2 agonist: 1; bGal cs: -3

Results for CC(=O)c1ccc(OCC(=O)N2CCN(S(=O)(=O)c3ccc(Br)s3)CC2)cc1 ?
APJ antagonist: -10; CCR6 antagonist: 6; EBI2 block: 69*; CXCR6 block: -2; m5-HT2A agonist: 4; APJ agonist: -6; EBI2 antag conf: 39; EBI2 agonist: 0; bGal cs: 12

What do the screens show for `CCOC(=O)N(C)c1c(CC)nc2c(OCc3ccc(Cl)cc3Cl)cccn12`?
EBI2 block: 45*; CXCR6 block: 11; m5-HT2A agonist: -8; EBI2 antag conf: 77*; EBI2 agonist: -1; bGal cs: -7

Results for COCCNC(=O)C1(C)CCCN(C(=O)c2ccc(C#N)cc2)C1 (configuration not stated) ?
EBI2 block: -2; CXCR6 block: -3; m5-HT2A agonist: 0

How did CC(C)NC(=O)C1CC(=O)N(CCc2ccc(F)cc2)C1 (configuration not stated) do in these assays?
EBI2 block: -10; CXCR6 block: 5; m5-HT2A agonist: 3

Results for O=C(/C=C/c1ccc(Cl)cc1)N1CCN(c2ccccn2)CC1 ?
APJ antagonist: 9; CCR6 antagonist: 20; EBI2 block: 93*; CXCR6 block: 4; m5-HT2A agonist: 7; APJ agonist: 1; EBI2 antag conf: 80*; EBI2 agonist: -2; bGal cs: -8

How did O=C(COc1coc(CN2CCN(c3ccccc3)CC2)cc1=O)NC1CCCCC1 do in these assays?
APJ antagonist: 10; CCR6 antagonist: 16; EBI2 block: 15; CXCR6 block: 4; m5-HT2A agonist: -1; APJ agonist: -4

Results for Cc1nc(N2CCC(C)CC2)c2c(C)c(C(=O)Nc3ccc(C)c(F)c3)sc2n1 ?
APJ antagonist: -6; CCR6 antagonist: -11; EBI2 block: -15; CXCR6 block: -4; m5-HT2A agonist: 2; APJ agonist: 3

Results for O=C(Nc1ccc2c(c1)OCCO2)C(C1CC1)N1CCN(C/C=C/c2ccccc2)CC1 (configuration not stated) ?
EBI2 block: -6; CXCR6 block: -1; m5-HT2A agonist: -3

How did COc1ccc(C2(C)NC(=O)N(CC(=O)NC3CCCC3)C2=O)cc1OC (configuration not stated) do in these assays?
APJ antagonist: 4; CCR6 antagonist: 15; EBI2 block: 4; CXCR6 block: 2; m5-HT2A agonist: 9; APJ agonist: -2

Results for O=C(NCc1ccc(Cl)cc1)C1CCCN(C(=O)c2ccc(Cl)cc2)C1 (configuration not stated) ?
APJ antagonist: 12; CCR6 antagonist: 3; EBI2 block: 66*; CXCR6 block: 6; m5-HT2A agonist: 0; APJ agonist: -5; EBI2 antag conf: 34; EBI2 agonist: -2; bGal cs: -11

How did Cc1ccc(NCc2ccc(O)c3ncccc23)cc1 do in these assays?
APJ antagonist: 12; CCR6 antagonist: 5; EBI2 block: -12; CXCR6 block: -6; m5-HT2A agonist: 0; APJ agonist: -4

Results for COc1ccc2nc(C)cc(SCC(=O)NNC(=O)COc3ccccc3)c2c1 ?
APJ antagonist: 1; CCR6 antagonist: 1; EBI2 block: 48*; CXCR6 block: -1; m5-HT2A agonist: 0; APJ agonist: -1; EBI2 antag conf: 20; EBI2 agonist: -1; bGal cs: -6

How did COc1ccc(NC(=O)C2(C)Cc3c(-c4ccc5c(c4)OCO5)ccnc3O2)cn1 (configuration not stated) do in these assays?
EBI2 block: 0; CXCR6 block: 4; m5-HT2A agonist: -2

How did O=C(COc1ccc(Cl)cc1)N1CCN(C(=O)c2cccc(F)c2)CC1 do in these assays?
APJ antagonist: 1; CCR6 antagonist: -7; EBI2 block: 86*; CXCR6 block: 4; m5-HT2A agonist: 1; APJ agonist: -1; EBI2 antag conf: 68*; EBI2 agonist: 0; bGal cs: -11

Results for C(=C\c1ccccc1)/CN1CCN(C(c2ccccc2)c2nnnn2-c2ccc3c(c2)OCCO3)CC1 (configuration not stated) ?
EBI2 block: 51*; CXCR6 block: 17; m5-HT2A agonist: -11; EBI2 antag conf: 38; EBI2 agonist: 0; bGal cs: 7

How did CCOc1ccc(N2CC(C(=O)Nc3ccc(S(=O)(=O)N4CCCCC4)cc3)CC2=O)cc1 (configuration not stated) do in these assays?
APJ antagonist: 3; CCR6 antagonist: 2; EBI2 block: 79*; CXCR6 block: -2; m5-HT2A agonist: -4; APJ agonist: 11; EBI2 antag conf: 63*; EBI2 agonist: -1; bGal cs: -21

What do the screens show for `c1ccc(OCCN2CCN(C(c3ccccc3)c3ccccc3)CC2)cc1`?
APJ antagonist: 0; CCR6 antagonist: 24; EBI2 block: 45*; CXCR6 block: 17; m5-HT2A agonist: -8; APJ agonist: -4; EBI2 antag conf: 5; EBI2 agonist: 0; bGal cs: -10

Results for C[C@@H]1CN([C@H](C)CO)C(=O)c2cccc(NC(=O)NC3CCCCC3)c2O[C@@H]1CN(C)C(=O)Nc1ccc(C(F)(F)F)cc1 ?
APJ antagonist: 0; CCR6 antagonist: -1; EBI2 block: 72*; CXCR6 block: -6; m5-HT2A agonist: 8; APJ agonist: -1; EBI2 antag conf: 46; EBI2 agonist: -1; bGal cs: -11

How did c1ccc(-c2csc(Nc3nc(N4CCOCC4)nc(N4CCOCC4)n3)n2)cc1 do in these assays?
APJ antagonist: 0; CCR6 antagonist: -6; EBI2 block: 50*; CXCR6 block: -3; m5-HT2A agonist: 0; APJ agonist: 5; EBI2 antag conf: 37; EBI2 agonist: -1; bGal cs: -10
